Bioassay records from PubChem BioAssay.
A selection: hits, their analogues and other compounds. The true share with any hit is near 1.7%.
CHO-K1 Ca ag – nonselective activator or artifact in parental CHO-K1 cells; Fluo-8 calcium fluorescence; scaled to maximal ATP response, vehicle zero; activation, % at 3 µM; 0.48% of 360,000 active; AID 602248; in the data active = activation above about 15%;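 note: untransfected CHO-K1 host cells lacking M1 receptor as counterscreen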
CHO-K1 Ca PAM – counter-screen for M1 PAMs: effect in parental CHO-K1 cells; ATP EC20, Fluo-8 calcium fluorescence; 0% at ATP EC20, 100% at ATP max; activation, % at 3 µM; 0.02% of 360,000 active; AID 602247;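 active = activation above the run cutoff, the mean activation of all test compounds plus 3 SD, cut at about 40% in these data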;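 note: peak over basal fluorescence ratio in a 140 s read after ATP addition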
M5 antag – CHRM5 antagonism in calcium assay. P08912. CHO-hM5 cells, Fluo-8 calcium fluorescence, ACh EC80. inhibition, % at 3 µM. 0.59% of 360,000 active;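 active = inhibition above a per-plate cutoff, the mean of that plate's test compounds plus 3 SD, cut at about 27% in these data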;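 note: 0% = acetylcholine EC80 with DMSO and 100% = DMSO without agonist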
Target sequence (P08912 whole entry, looked up): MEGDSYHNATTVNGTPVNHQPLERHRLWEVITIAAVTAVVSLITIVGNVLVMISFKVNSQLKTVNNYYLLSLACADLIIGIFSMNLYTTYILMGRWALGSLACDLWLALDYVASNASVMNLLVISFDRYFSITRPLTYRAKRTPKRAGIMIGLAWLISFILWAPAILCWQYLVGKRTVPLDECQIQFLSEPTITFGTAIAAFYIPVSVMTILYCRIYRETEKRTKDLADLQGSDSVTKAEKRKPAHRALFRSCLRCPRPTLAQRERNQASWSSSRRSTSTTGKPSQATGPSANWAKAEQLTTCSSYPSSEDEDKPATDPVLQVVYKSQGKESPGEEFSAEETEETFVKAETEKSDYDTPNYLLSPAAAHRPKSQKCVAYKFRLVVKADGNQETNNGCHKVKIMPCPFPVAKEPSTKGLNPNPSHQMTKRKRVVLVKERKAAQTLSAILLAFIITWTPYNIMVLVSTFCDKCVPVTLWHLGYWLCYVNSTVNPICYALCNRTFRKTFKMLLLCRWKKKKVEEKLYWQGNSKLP
CHO-K1 Ca antag – counter-screen for M1 antagonists: effect in parental CHO-K1 cells; ATP-induced calcium, Fluo-8 fluorescence; inhibition, % at 3 µM; 0.6% of 360,000 active; AID 602250;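 active = inhibition above a per-plate cutoff, the plate's mean sample inhibition plus 3 SD, cut at about 24% in these data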;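 note: 0% = DMSO plus EC80 ATP and 100% = DMSO alone without ATP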
M5 PAM – positive allosteric modulators of human muscarinic M5 receptor; 0.3% of 360,000 active; activation, % at 3 µM; CHO-K1 hM5, Fluo-8 calcium, ACh EC20 PAM; 0% = ACh EC20, 100% = ACh EC100; P08912;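 active = activation above the run cutoff, the mean activation of all test compounds plus 3 SD, cut at about 18% in these data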
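Probe or stimulus: acetylcholine, EC20 level; Assay system: human M5 receptor in CHO-K1 cells; Schedule: compound preincubation 140 s before EC20 acetylcholine addition; Technique: intracellular calcium via Fluo-8 fluorescence; Dosing: single-point, 3 µM nominal; Read-out basis: percent activation from peak-over-basal fluorescence ratio, scaled EC20-to-EC100 acetylcholine; Repeats: one well per compound, no replicates.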
CHRM5 agonist – agonists of human muscarinic M5 receptor (CHRM5). P08912. 0.19% of 360,000 active. activation, % at 3 µM. CHO-K1 hM5 cells, Fluo-8 calcium fluorescence; 0% DMSO wells, 100% maximal acetylcholine response;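 active = activation above the run's mean over test compounds plus 3 SD, cut at about 23% in these data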;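 note: signal is peak over basal fluorescence ratio across the kinetic read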
* hit, by the source's call.

SMILES | CHO-K1 Ca ag | CHO-K1 Ca PAM | M5 antag | CHO-K1 Ca antag | M5 PAM | CHRM5 agonist
O=C(COc1ccc2ccccc2c1)Nc1ccc(Cc2ccncc2)cc1 | 11.3 | -3.2 | 25.3 | 24.8* | -22.3 | 5.6
S=C(NCc1cccnc1)Nc1cccc(Cl)c1 | 2.3 | 15.7 | -3.2 | -5.3 | -1.5 | 1.3
COc1cc(C(=O)NCc2cccnc2)ccc1OCC(=O)Nc1cccc(C(F)(F)F)c1 | 16.6* | -14.9 | 16.4 | 7.8 | -24.1 | 6.7
CCn1c(=O)cc(OCC(=O)N2CCN(c3cccc(C(F)(F)F)c3)CC2)c2ccccc21 | 2.1 | -7.4 | 4.5 | 23.1 | -8.2 | 3.5
O=C(CNC1CCCCC1)N1CCc2ccccc2C1 | 0.0 | -1.5 | 17.5 | 1.7 | -3.1 | -0.9
CC(=O)c1ccc(OCc2cc(C(=O)N3CCC(c4ccncc4)CC3)no2)cc1 | 15.2* | -27.8 | 7.0 | 18.6 | -14.4 | 5.8
CCCCn1c2c(c(=N)c3c1CCC3)CCC2 | 0.2 | 11.6 | 0.4 | -2.3 | 6.1 | -4.7
CCOC(=O)c1ccccc1NC(=O)CSc1nc(N)cc(N)n1 | -0.1 | 14.6 | 0.4 | -9.7 | 12.2 | 0.1
COc1ccc(NC(=O)CSCC(=O)N2c3ccccc3CCc3ccccc32)cc1 | 19.0* | 16.9 | 4.1 | 3.8 | -2.9 | -4.4
CCCN(CCC)Cc1c(C(=O)N/N=C/c2ccco2)nnn1-c1nonc1N | 0.1 | 11.5 | 27.2* | -12.0 | -7.9 | -3.5
CC(C)(C)C(=O)OCc1nc(-c2ccc(C(F)(F)F)cc2)cs1 | -0.2 | 4.2 | -15.2 | 6.7 | 18.5* | 4.7
CCCc1c(O)nc(SCCN(CCC)CCC)[nH]c1=O | -0.4 | -8.5 | -1.6 | 27.0* | -4.5 | 0.9
COCC(=O)N1CCC(Oc2ccc(C(=O)NCc3cnc(C)cn3)cc2)CC1 | 0.2 | -7.2 | 3.2 | -10.1 | 2.0 | 2.0
COC(=O)C1CCN(C(=O)C2CCC(=O)N(CCCc3ccccc3)C2)CC1 (stereo unspecified) | -0.1 | -1.2 | 14.2 | 1.8 | -3.6 | -4.0
C#CCOC(=O)C1C2C=CC(C2)C1C(=O)O (stereo unspecified) | 0.2 | 9.5 | -9.3 | -16.2 | 8.0 | 4.7
CCCC(=O)NC(=S)Nc1ccc(S(=O)(=O)Nc2ccc(OCC)cc2)cc1 | 26.9* | 34.3 | 5.6 | 5.8 | 3.5 | 24.6*
COc1ccc(NC(=O)C2CCN(S(=O)(=O)c3ccc4c(c3)NC(=O)C(C)S4)CC2)cc1 (stereo unspecified) | 5.7 | -14.7 | 16.0 | 1.9 | -7.3 | -0.3
C/C(CC(=O)Nc1ccc(Cl)cc1Cl)=N\NC(=O)C(=O)N1CCCC1 | 0.7 | 22.4 | 0.5 | -30.1 | 2.5 | -1.2
NS(=O)(=O)c1ccc(CCNC(=O)C(=O)NCC2OCCN2S(=O)(=O)c2cccs2)cc1 (stereo unspecified) | 1.2 | 5.1 | -1.2 | -0.7 | 4.2 | -3.5
CCN1CCN(c2ccc(NC(=O)c3ccc(Cl)c(S(=O)(=O)N4CCCC4)c3)cc2)CC1 | 3.5 | -18.8 | 55.9* | 8.8 | -36.6 | -7.6
CCc1noc(C)c1C(=O)N1CCN(c2ccc([N+](=O)[O-])cc2)CC1 | 4.4 | 20.6 | 0.7 | -5.7 | -2.3 | 0.9
CCCCCCCCNc1ncnc2ccccc12 | 11.2 | -6.2 | 42.8* | 39.3* | -15.0 | 2.6
COc1ccc(Cl)c(-c2cc(C(=O)NC(C)C)[nH]n2)c1 | 0.4 | 4.1 | -2.4 | 2.3 | -1.4 | -1.1
NS(=O)(=O)c1ccc(CNC(=O)CNC(=O)c2ccc(F)cc2)cc1 | 0.1 | -9.0 | 1.1 | -3.8 | 1.9 | -5.0
C#CCOCCOCCOCCNc1nc(N2CCN(C(=O)[C@H](CCCCN)n3cc(C(N)[C@H](C)CC)nn3)CC2)nc(N2CCN(C(=O)[C@H](CCC(=O)O)n3cc(C(N)[C@H](C)CC)nn3)CC2)n1 (stereo partly specified) | 0.6 | 16.6 | 6.9 | -6.6 | 2.5 | 0.7
SMILES | CHO-K1 Ca ag | CHO-K1 Ca PAM | M5 antag | CHO-K1 Ca antag | M5 PAM | CHRM5 agonist
COc1ccccc1C(=O)OCC(=O)NC(C)CCc1ccccc1 (stereo unspecified) | 0.1 | -7.6 | 4.1 | -7.0 | -9.1 | -5.2
CCN(c1ccccc1)S(=O)(=O)c1ccc(OC)c(NC(=O)C2CCC2)c1 | -0.5 | 16.1 | 10.8 | 0.1 | 0.3 | -0.3
CC1CCN(C(=O)C2CCN(c3nnc(-n4cccc4)s3)CC2)CC1 | 0.7 | 6.2 | 5.9 | 56.8* | -6.0 | -7.5
CC(C)CN1CCNC(=O)C1CC(=O)NCCc1cnn(-c2ccccc2)c1 (stereo unspecified) | -0.2 | 7.7 | 0.0 | -7.0 | -6.5 | -3.6
COc1ccc(C(=O)c2ccccc2O)c(O)c1 | 0.3 | -4.3 | 6.2 | 24.3* | -5.9 | -0.8
C/C=C/CSc1nc2c(c(=O)[nH]c(=O)n2C)n1Cc1ccc(C)cc1 | -0.3 | 24.4 | -6.9 | -9.0 | -1.8 | 0.9
COc1ccc(NS(=O)(=O)c2ccc(N3CCCC3=O)cc2)cn1 | 9.7 | -6.2 | 28.0* | 5.1 | -20.5 | 2.8
COc1ccc(-c2cc(C(F)(F)F)nc(SCCC(=O)NCc3ccccc3)n2)cc1 | -0.5 | -5.6 | 3.3 | 28.9* | -4.7 | 0.1
CCOc1cccc(N(C(=O)c2ccco2)C(C(=O)NC2CCCC2)c2cccnc2)c1 (stereo unspecified) | 0.8 | -5.9 | 6.4 | -1.8 | -1.4 | -0.3
O=C(NCCc1ccccc1)c1ccc(Cl)c(S(=O)(=O)N2CCCC2)c1 | 13.2 | -6.1 | 1.3 | -3.2 | -0.8 | 0.2
Cc1cccc(N2C(=O)N3[C@H](c4ccc(Cl)cc4)[C@@H]4C(=O)N(C5CCCCC5)C(=O)[C@@H]4[C@]3(Cc3ccc(Cl)cc3)C2=O)c1 | -0.1 | -3.6 | -13.1 | -5.2 | 19.0* | 7.2
CC(NC(=O)c1ccc(Cl)c(S(=O)(=O)NC2CC2)c1)c1ccco1 (stereo unspecified) | 0.7 | 1.8 | -0.3 | -1.9 | -3.3 | 1.6
O=C(Nc1ccccc1C(F)(F)F)N1CCN(C(c2ccccc2)c2ccccc2)CC1 | 0.5 | 12.3 | 30.0* | 1.1 | -17.6 | -7.7
CCOC(=O)c1ccc(Nc2ncnc3nc[nH]c23)cc1 | 3.2 | 16.5 | -3.9 | -9.5 | -18.9 | 7.2
O=C(/C=C/c1ccccc1)CC(O)(c1ccccc1)C(F)(F)F (stereo unspecified) | 0.5 | -8.6 | 7.4 | 13.1 | -5.0 | -7.0
CCOc1cccc(-c2c(C(=O)N/N=C/c3cccnc3)nnn2-c2nonc2N)c1 | 3.8 | 19.8 | -6.2 | -3.5 | 2.9 | 2.8
COc1ccccc1Oc1coc2c(CN3CCOCC3)c(O)ccc2c1=O | 10.7 | 17.1 | 2.3 | 0.8 | -5.9 | -5.0
COc1cc(C)ccc1OCc1cc(C(=O)NC(c2ccccn2)C(F)(F)F)no1 (stereo unspecified) | -0.2 | -11.7 | 4.4 | 35.2* | -4.7 | 1.5
O=C(Nc1ccc(Cl)c(Cl)c1)Nc1ccc(Br)cc1F | 11.0 | 1.1 | 30.9* | 27.5* | -13.9 | 4.4
COc1cc(C)ccc1OCc1cc(C(=O)N(Cc2c(C)nn(C)c2C)C2CC2)no1 | 18.3* | -5.0 | 13.8 | -1.6 | -10.8 | 0.4
COc1cc(C(=O)N/N=C(\C)Cn2nc([N+](=O)[O-])cc2C)ccc1O | 0.3 | -12.3 | -3.9 | 27.9* | 1.2 | -3.5
COC(=O)c1ccc(CN2CCC(Oc3cccc(C(=O)N4CCCC4)c3)CC2)cc1 | 1.6 | 3.6 | 80.4* | -1.9 | -16.1 | -6.8
